Experimental findings from ChEMBL document CHEMBL5143728, “Next-Generation Diprovocims with Potent Human and Murine TLR1/TLR2 Agonist Activity That Activate the Innate and Adaptive Immune Response” (J Med Chem, 2022) are described below.

The target in assay [1] is Toll-like receptor 1/2 (Mus musculus) (UniProt Q9QUN7+Q9EPQ1). Put plainly: Agonist activity at TLR1/TLR2 in wild type C57BL/6J mouse macrophages assessed as stimulation of TNF alpha release measured for 4 hrs by ELISA based assay relative to diprovocim-1. Format: cell-based. Further details: Activity: concentration or dose not given beside the values. The conditions noted are these: Macrophage. In a few lines: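 Thioglycolate-elicited peritoneal macrophages from wild type C57BL/6J mice, harvested by PBS lavage 4 d after i.p. 4% thioglycolate. Cultured in DMEM/10% FBS at 37 °C, 5% CO2, seeded at 1 × 10⁵ cells/well and exposed to graded compound concentrations for 4 h, with final DMSO ≤0.5% held constant. LPS served as positive control. Supernatant mouse TNF-α was read by ELISA. EC50 from duplicate means.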

The target of the next assay is Toll-like receptor 1/2 (Homo sapiens, UniProt O60603+Q15399). Description: Agonist activity at TLR1/TLR2 in human THP-1 derived macrophages assessed as stimulation of TNF alpha release measured for 4 hrs by ELISA based assay relative to diprovocim-1. Further details: Activity: concentration or dose not given beside the values. Format: cell-based. In a few lines:
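THP-1 cells differentiated with 100 nM PMA in RPMI/10% FBS for 24 h, washed, then rested 24 h in fresh medium. Seeded at 0.5 × 10⁵ cells/well and exposed to graded compound concentrations for 4 h, with final DMSO held at 0.1%. LPS served as positive control and DMSO as negative control. Supernatant human TNF-α was read by ELISA. EC50 from duplicate means.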
(In general: An ELISA detects its analyte on a solid surface through an enzyme-linked reagent.)

As to `CC(C)(C)OCC(=O)OCCCCCCCCCCCCNC(=O)[C@@H]1CN(C(=O)c2ccc(C(=O)N3C[C@@H](C(=O)N[C@H]4C[C@@H]4c4ccccc4)[C@H](C(=O)N[C@H]4C[C@@H]4c4ccccc4)C3)cc2)C[C@H]1C(=O)N[C@H]1C[C@@H]1c1ccccc1`, the values for the Activity (in assay [1] (filed as agonist); at Toll-like receptor 1/2 (filed as agonist)) were 230% and 100%, respectively.
In the same order, the values of `CC(C)(C)OC(=O)C(=O)NCC(=O)OCCCCCCCCCCCCNC(=O)[C@@H]1CN(C(=O)c2ccc(C(=O)N3C[C@@H](C(=O)N[C@H]4C[C@@H]4c4ccccc4)[C@H](C(=O)N[C@H]4C[C@@H]4c4ccccc4)C3)cc2)C[C@H]1C(=O)N[C@H]1C[C@@H]1c1ccccc1` are 400% and 110%.
As to `C#CCCCCCCCCCCCCNC(=O)[C@@H]1CN(C(=O)c2ccc(C(=O)N3C[C@@H](C(=O)N[C@H]4C[C@@H]4c4ccccc4)[C@H](C(=O)N[C@H]4C[C@@H]4c4ccccc4)C3)cc2)C[C@H]1C(=O)N[C@H]1C[C@@H]1c1ccccc1`, the Activity in assay [1] (filed as agonist) was 180%; on Toll-like receptor 1/2 (filed as agonist), 120%.
`CC(C)(C)OC(=O)N[C@@H](CSCc1ccccc1)C(=O)OCCCCCCCCCCCCNC(=O)[C@@H]1CN(C(=O)c2ccc(C(=O)N3C[C@@H](C(=O)N[C@H]4C[C@@H]4c4ccccc4)[C@H](C(=O)N[C@H]4C[C@@H]4c4ccccc4)C3)cc2)C[C@H]1C(=O)N[C@H]1C[C@@H]1c1ccccc1`: the Activity in assay [1] (filed as agonist) worked out at 200%; at Toll-like receptor 1/2 (filed as agonist) it was 100%.
In the same order, the values of `CC(C)(C)OC(=O)NCCOCCCCCCCCCCCCNC(=O)[C@@H]1CN(C(=O)c2ccc(C(=O)N3C[C@@H](C(=O)N[C@H]4C[C@@H]4c4ccccc4)[C@H](C(=O)N[C@H]4C[C@@H]4c4ccccc4)C3)cc2)C[C@H]1C(=O)N[C@H]1C[C@@H]1c1ccccc1` are 220% and 100%.
In the same order, the values of `CC(C)(C)OC(=O)c1ccc(C(=O)OCCCCCCCCCCCCNC(=O)[C@@H]2CN(C(=O)c3ccc(C(=O)N4C[C@@H](C(=O)N[C@H]5C[C@@H]5c5ccccc5)[C@H](C(=O)N[C@H]5C[C@@H]5c5ccccc5)C4)cc3)C[C@H]2C(=O)N[C@H]2C[C@@H]2c2ccccc2)cc1` are 190% and 90%.
In the same order, the values of `CC(C)(C)OC(=O)N[C@@H](CCCCNC(=O)OCC1c2ccccc2-c2ccccc21)C(=O)OCCCCCCCCCCCCNC(=O)[C@@H]1CN(C(=O)c2ccc(C(=O)N3C[C@@H](C(=O)N[C@H]4C[C@@H]4c4ccccc4)[C@H](C(=O)N[C@H]4C[C@@H]4c4ccccc4)C3)cc2)C[C@H]1C(=O)N[C@H]1C[C@@H]1c1ccccc1` are 200% and 100%.
Consider `O=C(O)/C=C/C(=O)NCC(=O)OCCCCCCCCCCCCNC(=O)[C@@H]1CN(C(=O)c2ccc(C(=O)N3C[C@@H](C(=O)N[C@H]4C[C@@H]4c4ccccc4)[C@H](C(=O)N[C@H]4C[C@@H]4c4ccccc4)C3)cc2)C[C@H]1C(=O)N[C@H]1C[C@@H]1c1ccccc1`, for which the Activity was determined as 60% in assay [1] (filed as agonist) and 100% at Toll-like receptor 1/2 (filed as agonist).
In the same order, the values of `Nc1ccc(C(=O)OCCCCCCCCCCCCNC(=O)[C@@H]2CN(C(=O)c3ccc(C(=O)N4C[C@@H](C(=O)N[C@H]5C[C@@H]5c5ccccc5)[C@H](C(=O)N[C@H]5C[C@@H]5c5ccccc5)C4)cc3)C[C@H]2C(=O)N[C@H]2C[C@@H]2c2ccccc2)cc1` are 300% and 100%.
In the same order, the values of `CC(C)(C)OC(=O)/C=C/C(=O)NCC(=O)OCCCCCCCCCCCCNC(=O)[C@@H]1CN(C(=O)c2ccc(C(=O)N3C[C@@H](C(=O)N[C@H]4C[C@@H]4c4ccccc4)[C@H](C(=O)N[C@H]4C[C@@H]4c4ccccc4)C3)cc2)C[C@H]1C(=O)N[C@H]1C[C@@H]1c1ccccc1` are 110% and 90%.
As for `CC(C)(C)OC(=O)N1CCC[C@H]1C(=O)OCCCCCCCCCCCCNC(=O)[C@@H]1CN(C(=O)c2ccc(C(=O)N3C[C@@H](C(=O)N[C@H]4C[C@@H]4c4ccccc4)[C@H](C(=O)N[C@H]4C[C@@H]4c4ccccc4)C3)cc2)C[C@H]1C(=O)N[C@H]1C[C@@H]1c1ccccc1`, the results for the Activity (in assay [1] (filed as agonist); at Toll-like receptor 1/2 (filed as agonist)) were 100% and 90%, respectively.
`CC(C)(C)OC(=O)CNC(=O)CCCCCCCCCCCNC(=O)[C@@H]1CN(C(=O)c2ccc(C(=O)N3C[C@@H](C(=O)N[C@H]4C[C@@H]4c4ccccc4)[C@H](C(=O)N[C@H]4C[C@@H]4c4ccccc4)C3)cc2)C[C@H]1C(=O)N[C@H]1C[C@@H]1c1ccccc1`: the Activity in assay [1] (filed as agonist) was 70%; at Toll-like receptor 1/2 (filed as agonist) it was 100%.
In the same order, the values of `C[C@@H](NC(=O)OC(C)(C)C)C(=O)OCCCCCCCCCCCCNC(=O)[C@@H]1CN(C(=O)c2ccc(C(=O)N3C[C@@H](C(=O)N[C@H]4C[C@@H]4c4ccccc4)[C@H](C(=O)N[C@H]4C[C@@H]4c4ccccc4)C3)cc2)C[C@H]1C(=O)N[C@H]1C[C@@H]1c1ccccc1` are 200% and 110%.
In the same order, the values of `CC(C)(C)OC(=O)NCC(=O)NCCCCCCCCCCCCNC(=O)[C@@H]1CN(C(=O)c2ccc(C(=O)N3C[C@@H](C(=O)N[C@H]4C[C@@H]4c4ccccc4)[C@H](C(=O)N[C@H]4C[C@@H]4c4ccccc4)C3)cc2)C[C@H]1C(=O)N[C@H]1C[C@@H]1c1ccccc1` are 90% and 90%.
In the same order, the values of `C#CCN(C)CC(=O)OCCCCCCCCCCCCNC(=O)[C@@H]1CN(C(=O)c2ccc(C(=O)N3C[C@@H](C(=O)N[C@H]4C[C@@H]4c4ccccc4)[C@H](C(=O)N[C@H]4C[C@@H]4c4ccccc4)C3)cc2)C[C@H]1C(=O)N[C@H]1C[C@@H]1c1ccccc1` are 100% and 40%.
With `[N-]=[N+]=NCCCCCCCCCCCCNC(=O)[C@@H]1CN(C(=O)c2ccc(C(=O)N3C[C@@H](C(=O)N[C@H]4C[C@@H]4c4ccccc4)[C@H](C(=O)N[C@H]4C[C@@H]4c4ccccc4)C3)cc2)C[C@H]1C(=O)N[C@H]1C[C@@H]1c1ccccc1`, the results for the Activity (in assay [1] (filed as agonist); at Toll-like receptor 1/2) were 50% and 30%, respectively.
Turning to `Nc1ccc(CCCCCCCCNC(=O)[C@@H]2CN(C(=O)c3ccc(C(=O)N4C[C@@H](C(=O)N[C@H]5C[C@@H]5c5ccccc5)[C@H](C(=O)N[C@H]5C[C@@H]5c5ccccc5)C4)cc3)C[C@H]2C(=O)N[C@H]2C[C@@H]2c2ccccc2)cc1`, the Activity came out at 250% in assay [1] (filed as agonist) and 100% on Toll-like receptor 1/2 (filed as agonist).
In the same order, the values of `O=C(NCCCCCCCCCCCCOCc1ccc([N+](=O)[O-])cc1)[C@@H]1CN(C(=O)c2ccc(C(=O)N3C[C@@H](C(=O)N[C@H]4C[C@@H]4c4ccccc4)[C@H](C(=O)N[C@H]4C[C@@H]4c4ccccc4)C3)cc2)C[C@H]1C(=O)N[C@H]1C[C@@H]1c1ccccc1` are 230% and 110%.
In the same order, the values of `CC(C)(C)OC(=O)CCOCCOCCOCCNC(=O)CCCCCCCCCCCNC(=O)[C@@H]1CN(C(=O)c2ccc(C(=O)N3C[C@@H](C(=O)N[C@H]4C[C@@H]4c4ccccc4)[C@H](C(=O)N[C@H]4C[C@@H]4c4ccccc4)C3)cc2)C[C@H]1C(=O)N[C@H]1C[C@@H]1c1ccccc1` are 140% and 100%.
In the same order, the values of `CC(=O)OCCCCCCCCCCCCNC(=O)[C@@H]1CN(C(=O)c2ccc(C(=O)N3C[C@@H](C(=O)N[C@H]4C[C@@H]4c4ccccc4)[C@H](C(=O)N[C@H]4C[C@@H]4c4ccccc4)C3)cc2)C[C@H]1C(=O)N[C@H]1C[C@@H]1c1ccccc1` are 140% and 90%.
Regarding `CC(C)(C)OC(=O)c1ccc(C(=O)NCC(=O)OCCCCCCCCCCCCNC(=O)[C@@H]2CN(C(=O)c3ccc(C(=O)N4C[C@@H](C(=O)N[C@H]5C[C@@H]5c5ccccc5)[C@H](C(=O)N[C@H]5C[C@@H]5c5ccccc5)C4)cc3)C[C@H]2C(=O)N[C@H]2C[C@@H]2c2ccccc2)cc1`, the results for the Activity (in assay [1] (filed as agonist); at Toll-like receptor 1/2 (filed as agonist)) were 130% and 100%, respectively.
In the same order, the values of `CC(C)(C)OC(=O)N[C@@H](COCc1ccccc1)C(=O)OCCCCCCCCCCCCNC(=O)[C@@H]1CN(C(=O)c2ccc(C(=O)N3C[C@@H](C(=O)N[C@H]4C[C@@H]4c4ccccc4)[C@H](C(=O)N[C@H]4C[C@@H]4c4ccccc4)C3)cc2)C[C@H]1C(=O)N[C@H]1C[C@@H]1c1ccccc1` are 370% and 100%.
Take `Cc1ccc(S(=O)(=O)n2cnc(C[C@H](NC(=O)OC(C)(C)C)C(=O)OCCCCCCCCCCCCNC(=O)[C@@H]3CN(C(=O)c4ccc(C(=O)N5C[C@@H](C(=O)N[C@H]6C[C@@H]6c6ccccc6)[C@H](C(=O)N[C@H]6C[C@@H]6c6ccccc6)C5)cc4)C[C@H]3C(=O)N[C@H]3C[C@@H]3c3ccccc3)c2)cc1`: the Activity in assay [1] (filed as agonist) worked out at 110%; at Toll-like receptor 1/2 (filed as agonist), 90%.
In the same order, the values of `CC(C)(C)OC(=O)N[C@@H](CCC(=O)OCc1ccccc1)C(=O)OCCCCCCCCCCCCNC(=O)[C@@H]1CN(C(=O)c2ccc(C(=O)N3C[C@@H](C(=O)N[C@H]4C[C@@H]4c4ccccc4)[C@H](C(=O)N[C@H]4C[C@@H]4c4ccccc4)C3)cc2)C[C@H]1C(=O)N[C@H]1C[C@@H]1c1ccccc1` are 210% and 100%.
In the case of `O=C(O)CNC(=O)CCCCCCCCCCCNC(=O)[C@@H]1CN(C(=O)c2ccc(C(=O)N3C[C@@H](C(=O)N[C@H]4C[C@@H]4c4ccccc4)[C@H](C(=O)N[C@H]4C[C@@H]4c4ccccc4)C3)cc2)C[C@H]1C(=O)N[C@H]1C[C@@H]1c1ccccc1`, the Activity in assay [1] amounted to 30%; on Toll-like receptor 1/2 (filed as agonist), 110%.
As for `CC[C@H](C)[C@H](NC(=O)OC(C)(C)C)C(=O)OCCCCCCCCCCCCNC(=O)[C@@H]1CN(C(=O)c2ccc(C(=O)N3C[C@@H](C(=O)N[C@H]4C[C@@H]4c4ccccc4)[C@H](C(=O)N[C@H]4C[C@@H]4c4ccccc4)C3)cc2)C[C@H]1C(=O)N[C@H]1C[C@@H]1c1ccccc1`, the Activity in assay [1] (filed as agonist) came out at 140%; at Toll-like receptor 1/2 (filed as agonist), 100%.
